Test [1] has as its target T1, NAD-dependent protein deacetylase sirtuin-1 (Homo sapiens) (UniProt Q96EB6).
T1 sequence (whole entry): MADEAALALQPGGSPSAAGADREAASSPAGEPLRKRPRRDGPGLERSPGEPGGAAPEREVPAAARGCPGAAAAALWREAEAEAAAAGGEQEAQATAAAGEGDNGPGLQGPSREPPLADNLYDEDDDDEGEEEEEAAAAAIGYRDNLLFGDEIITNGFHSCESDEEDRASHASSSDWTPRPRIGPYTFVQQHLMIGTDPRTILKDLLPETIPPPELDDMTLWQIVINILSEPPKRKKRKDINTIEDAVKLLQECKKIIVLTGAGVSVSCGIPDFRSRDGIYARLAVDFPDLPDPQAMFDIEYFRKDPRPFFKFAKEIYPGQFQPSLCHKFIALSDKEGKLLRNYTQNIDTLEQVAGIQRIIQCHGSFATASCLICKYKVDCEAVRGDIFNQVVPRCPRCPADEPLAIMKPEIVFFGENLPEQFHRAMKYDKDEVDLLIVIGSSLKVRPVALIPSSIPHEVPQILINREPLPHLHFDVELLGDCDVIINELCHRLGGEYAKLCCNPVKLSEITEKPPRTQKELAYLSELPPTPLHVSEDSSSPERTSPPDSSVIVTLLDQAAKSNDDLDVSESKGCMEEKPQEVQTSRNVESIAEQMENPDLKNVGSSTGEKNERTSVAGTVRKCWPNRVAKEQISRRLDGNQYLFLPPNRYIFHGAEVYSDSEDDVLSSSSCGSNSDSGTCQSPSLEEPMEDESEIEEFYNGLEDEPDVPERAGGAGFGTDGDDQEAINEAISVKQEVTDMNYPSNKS
The test is described as follows: Binding affinity to His6-tagged SIRT1 (unknown origin) expressed in Escherichia coli BL21 (DE3) assessed as thermal stability at 90 uM using H3K18Ac as substrate incubated for 20 mins in presence of NAD+ by GloMelt thermal shift assay. Summed up:
(§1)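 SirT1 or SirT3 at 8 µM with 1 mM NAD⁺ and 0.25 mM H3K18ac; SirT2 at 16 µM with 1 mM NAD⁺ and 0.5 mM H4K16ac. Compound 90 µM, 20 min RT before dye addition and melting; ΔTm from melting curves.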

Test [2] addresses T2, NAD-dependent protein deacetylase sirtuin-2 (Homo sapiens) (UniProt Q8IXJ6).
T2 sequence (whole entry): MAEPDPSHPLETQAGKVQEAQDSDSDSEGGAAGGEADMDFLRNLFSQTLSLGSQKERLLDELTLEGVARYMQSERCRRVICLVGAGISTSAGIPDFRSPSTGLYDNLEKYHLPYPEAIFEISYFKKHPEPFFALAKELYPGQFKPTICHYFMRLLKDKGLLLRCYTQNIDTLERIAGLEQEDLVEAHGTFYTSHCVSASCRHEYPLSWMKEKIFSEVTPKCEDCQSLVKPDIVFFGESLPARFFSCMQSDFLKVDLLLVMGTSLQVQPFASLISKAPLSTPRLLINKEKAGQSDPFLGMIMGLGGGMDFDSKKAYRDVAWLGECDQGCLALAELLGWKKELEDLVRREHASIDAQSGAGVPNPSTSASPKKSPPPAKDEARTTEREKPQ
The test is described as follows: Binding affinity to His6-tagged/TEV fused SIRT2 (unknown origin) expressed in Escherichia coli BL21 (DE3) assessed as thermal stability at 90 uM using H4K16Ac as substrate incubated for 20 mins in presence of NAD+ by GloMelt thermal shift assay. Summed up: as §1

For test [3], the target named is T3, NAD-dependent protein deacetylase sirtuin-3, mitochondrial (Homo sapiens) (UniProt Q9NTG7).
T3 sequence (whole entry): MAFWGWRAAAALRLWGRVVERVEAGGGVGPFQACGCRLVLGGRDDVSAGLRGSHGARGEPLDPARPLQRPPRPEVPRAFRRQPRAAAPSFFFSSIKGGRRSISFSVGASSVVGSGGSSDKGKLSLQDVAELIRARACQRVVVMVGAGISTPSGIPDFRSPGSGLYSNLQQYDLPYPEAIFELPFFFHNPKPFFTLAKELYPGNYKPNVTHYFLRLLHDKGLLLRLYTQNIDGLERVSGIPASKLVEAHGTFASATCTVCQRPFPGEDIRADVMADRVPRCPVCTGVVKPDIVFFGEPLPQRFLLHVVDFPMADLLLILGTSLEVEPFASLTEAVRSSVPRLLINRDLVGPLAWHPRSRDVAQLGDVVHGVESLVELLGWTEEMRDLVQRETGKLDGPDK
The test is described as follows: Binding affinity to His6-tagged/TEV fused SIRT3 (unknown origin) expressed in Escherichia coli BL21 (DE3) assessed as thermal stability at 90 uM using H3K18Ac as substrate incubated for 20 mins in presence of NAD+ by GloMelt thermal shift assay. An outline of the steps: as §1

Test [4] deals with T1, NAD-dependent protein deacetylase sirtuin-1 (Homo sapiens). The test is described as follows: Inhibition of His6-tagged SIRT1 (unknown origin) expressed in Escherichia coli BL21 (DE3) deacetylation activity incubated for 30 mins in presence of NAD+. The following applies: dose 0.04-10 µM.
For test [5] the target is unchanged. The test is described as follows: Binding affinity to His6-tagged SIRT1 (unknown origin) expressed in Escherichia coli BL21 (DE3) assessed as increase in thermal stability at 0.1 mM and 41.5 degreeC using H3K18Ac peptide as substrate incubated for 10 mins in presence of NAD+ by SYPRO orange thermal shift assay.
Test [6] has the same target. The test is described as follows: Inhibition of His6-tagged SIRT1 (unknown origin) expressed in Escherichia coli BL21 (DE3) at 1 uM using Fluor-de-Lys-Ac-Gly-Gly-Lys(ac)-AMC peptide as substrate incubated for 5 mins by fluorescence assay. An outline of the steps: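 Conditions as the FLucK529ac deacetylase assay (100 nM SirT1, sirtuin buffer 2) but with 10 µM Ac-Gly-Gly-Lys(ac)-AMC substrate and inhibitors at 1 µM. Stopped with equal volume 2× trypsin (0.1 mg/mL); released coumarin read after 5 min RT, ex 355/em 460 nm.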

Calls of active or inactive are those of the source. The calls are words filed in the database; no cut-off is given here.

Regarding `N#Cc1ccccc1CN1CC(C(N)=O)Oc2ccccc21` (stereo in doubt; 4.27), the outcome in test [1] was Active. Further, the outcome in test [2] and in test [3] was inactive.

Take `NC(=O)C1CCCc2c1[nH]c1ccc(Cl)cc21` (stereo unspecified): in test [4], the inhibition entry is “Dose-Dependent Effect”. Besides, the outcome in test [5] was Active.

As to `NC(=O)C1CN(Cc2ccc3nonc3c2)c2ccccc2O1` (stereo unspecified), the inhibition result in test [6] was “inactive”. Also, the inhibition result in test [4] was “Dose-Dependent Effect”. For the same compound, the outcome in test [5] and in test [1] was Active. The result in test [2] and in test [3] was inactive.

For the origin of these results see ChEMBL document CHEMBL4834428.
